The values below come from ChEMBL document CHEMBL1141003, “Carbon analogs of antifungal dioxane-triazole derivatives: synthesis and in vitro activities” (Bioorg Med Chem Lett, 2008).

Converted amounts (≈) assume the structure as drawn.

Data set [1] has as its system Candida albicans. Description: Antimicrobial activity against Candida albicans ATCC 24433 by broth microdilution method. The data set is classed as functional. Summed up: (§1)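 MICs were determined by NCCLS-guideline broth microdilution in RPMI1640 medium at 35 °C against Candida strains.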
Background: Broth dilution looks for growth in wells or tubes with falling amounts of substance.

Data set [2] relates to Nakaseomyces glabratus. Nature of the data set: Antimicrobial activity against Candida glabrata ATCC 90030 by broth microdilution method. The data set is classed as functional. In short, it runs like this:
as §1

The test system of data set [3] is Aspergillus fumigatus. Description: Antimicrobial activity against Aspergillus fumigatus ATCC 26430 by broth microdilution method.
Data set [4] has as its system Cryptococcus neoformans. Description: Antimicrobial activity against Cryptococcus neoformans TIMM 1855 by broth microdilution method. The data set is classed as functional. In short, it runs like this:
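NCCLS broth microdilution MIC determination at 35 °C for Cryptococcus neoformans.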

Data set [5] deals with Aspergillus flavus. Description: Antimicrobial activity against Aspergillus flavus SANK 18497 by broth microdilution method.
The subject of data set [6] is Aspergillus fumigatus. Nature of the data set: Antimicrobial activity against Aspergillus fumigatus SANK 10569 by broth microdilution method. The data set is classed as functional. In short, it runs like this: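 Broth microdilution following NCCLS guidelines. Aspergillus strains incubated at 30 °C in RPMI1640 medium. The MIC was read as the endpoint.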
The subject of data set [7] is Candida tropicalis. Nature of the data set: Antimicrobial activity against Candida tropicalis ATCC 750 by broth microdilution method. The data set is classed as functional. In short, it runs like this: as §1
Data set [8] relates to Candida albicans. Description: Antimicrobial activity against Candida albicans SANK 51486 by broth microdilution method. The data set is classed as functional. In short, it runs like this:
as §1

For data set [9], the system named is Candida albicans. Nature of the data set: Antimicrobial activity against Candida albicans TIMM 3164 by broth microdilution method. The data set is classed as functional. Summed up: as §1
The test system of data set [10] is Pichia kudriavzevii. Description: Antimicrobial activity against Candida krusei ATCC 6258 by broth microdilution method. The data set is classed as functional. Summed up:
as §1

The subject of data set [11] is Candida albicans. Description: Antimicrobial activity against Candida albicans ATCC 64550 by broth microdilution method. The data set is classed as functional. In short, it runs like this: as §1
Data set [12] concerns Candida parapsilosis. Nature of the data set: Antimicrobial activity against Candida parapsilosis ATCC 90018 by broth microdilution method. The data set is classed as functional. To be noted: Lodderomyces parapsilosis. Summed up:
as §1

Data set [13] relates to Candida albicans. Nature of the data set: Antimicrobial activity against Candida albicans 427 infected ddY mouse assessed as survival at 20 mg/kg, po administered after 1 hr, 4 hrs, 24 hrs of infection. The data set is classed as functional. In short, it runs like this: (§2)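 ddY mice (n = 10) infected systemically by intravenous injection of C. albicans 427, 5.5 × 10⁶ CFU/mouse. Treatment 20 mg/kg/administration, given 1, 4 and 24 h after infection, orally or ip as per line. Survival recorded 21 days after administration.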

In data set [14] the test system is Mus musculus. Nature of the data set: Toxicity in ddY mouse at 500 mg/kg, po once daily for 4 days. To be noted: in vivo, 96 h.
The test system of data set [15] is Candida albicans. Nature of the data set: Antimicrobial activity against Candida albicans 427 infected ddY mouse assessed as survival at 20 mg/kg, ip administered after 1 hr, 4 hrs, 24 hrs of infection. Particulars: route intraperitoneal. The data set is classed as functional. In short, it runs like this:
as §2

Data set [16] has as its system Candida albicans. Nature of the data set: Antimicrobial activity against Candida albicans 427 infected ddY mouse assessed as survival rate at 20 mg/kg, po administered after 1 hr, 4 hrs, 24 hrs of infection. The data set is classed as functional. In short, it runs like this: as §2

Regarding `C[C@@H](S[C@H]1CO[C@H](/C=C/C=C/c2ccc(C(F)(F)F)cc2)OC1)[C@](O)(Cn1cncn1)c1ccc(F)cc1F.O=C(O)C(=O)O`, the MIC (in general, the smallest concentration in the dilution series that meets the test's criterion for growth inhibition) was 0.125 µg/mL in [1]; 1 µg/mL in [2]; 0.25 µg/mL in data set [3]; 0.016 µg/mL in [4]; 0.5 µg/mL in [5]; 0.25 µg/mL in [6]. In addition, the MIC was determined as 0.125 µg/mL in data set [7]; 0.016 µg/mL in [8]; 0.125 µg/mL in data set [9]; 0.25 µg/mL in [10]; 1 µg/mL in data set [11]; 0.063 µg/mL in data set [12].

`C[C@@H](S[C@H]1CO[C@H](/C=C/C=C/C=C/c2ccc(C(F)(F)F)cc2)OC1)[C@](O)(Cn1cncn1)c1ccc(F)cc1F.O=C(O)C(=O)O`: the minimum inhibitory concentration (MIC) is 0.25 µg/mL in data set [1]; over 4 µg/mL in [2]; 2 µg/mL in data set [3]; 0.5 µg/mL in data set [4]; 4 µg/mL in [5]; 2 µg/mL in data set [6]. Moreover, the MIC in [7] was 2 µg/mL; in data set [8], 0.031 µg/mL; in data set [9] it was 1 µg/mL; in [10], 1 µg/mL; in [11], over 4 µg/mL; in data set [12], 0.25 µg/mL.

On to `C[C@@H](C[C@H]1CO[C@H](/C=C/c2ccc(C(F)(F)F)cc2)OC1)[C@](O)(Cn1cncn1)c1ccc(F)cc1F.O=C(O)C(=O)O`, for which the MIC in data set [1] came to 0.031 µg/mL; in data set [2], 1 µg/mL; in data set [3] it was 0.25 µg/mL; in [4], 0.016 µg/mL; in [5] it was 0.5 µg/mL; in [6], 0.25 µg/mL. For the same molecule, the minimum inhibitory concentration (MIC) in data set [7] was 0.125 µg/mL; in data set [8] it was at most 0.008 µg/mL; in [9], 0.016 µg/mL; in data set [10], 0.063 µg/mL; in data set [11] it was 1 µg/mL; in data set [12], 0.031 µg/mL.

As to `C[C@@H](C[C@H]1CO[C@H](/C=C/C=C/C=C/c2ccc(C(F)(F)F)cc2)OC1)[C@](O)(Cn1cncn1)c1ccc(F)cc1F.O=C(O)C(=O)O`, the MIC in [1] turned out to be 0.125 µg/mL; in data set [2] it was 2 µg/mL; in [3], 0.5 µg/mL; in data set [4], 0.125 µg/mL; in data set [5], 1 µg/mL; in [6], 0.5 µg/mL. Further, the minimal inhibitory concentration (MIC) in [7] turned out to be 0.25 µg/mL; in data set [8], 0.031 µg/mL; in data set [9], 0.125 µg/mL; in data set [10] it was 0.25 µg/mL; in [11] it was 0.5 µg/mL; in data set [12], 0.125 µg/mL.

Consider `C[C@@H](C[C@H]1CO[C@H](c2ccc(C(F)(F)F)cc2)OC1)[C@](O)(Cn1cncn1)c1ccc(F)cc1F.O=C(O)C(=O)O`, for which the MIC in data set [1] came to 0.016 µg/mL; in data set [2], 1 µg/mL; in data set [3], 0.25 µg/mL; in data set [4], 0.031 µg/mL; in data set [5], 1 µg/mL; in data set [6] it was 0.25 µg/mL. In addition, the minimum inhibitory concentration (MIC) in data set [7] is 0.125 µg/mL; in data set [8], at most 0.008 µg/mL; in [9] it was 0.016 µg/mL; in data set [10], 0.125 µg/mL; in data set [11], 0.5 µg/mL; in [12], 0.016 µg/mL.

Turning to `C[C@@H](S[C@H]1CO[C@H](c2ccc(C(F)(F)F)cc2)OC1)[C@](O)(Cn1cncn1)c1ccc(F)cc1F`, the MIC is 0.016 µg/mL (≈ 0.031 µM) in data set [1]; 1 µg/mL (≈ 1.94 µM) in [2]; 1 µg/mL (≈ 1.94 µM) in [3]; 0.031 µg/mL (≈ 0.0601 µM) in [4]; 2 µg/mL (≈ 3.88 µM) in [5]; 1 µg/mL (≈ 1.94 µM) in data set [6]. The MIC in [7] is 0.5 µg/mL (≈ 0.97 µM); in [8], at most 0.008 µg/mL; in data set [9] it was 0.063 µg/mL (≈ 0.122 µM); in [10] it was 0.25 µg/mL (≈ 0.485 µM); in data set [11], 1 µg/mL (≈ 1.94 µM); in data set [12], 0.031 µg/mL (≈ 0.0601 µM).

In the case of `C[C@@H](C[C@H]1CO[C@H](/C=C/C=C/c2ccc(C(F)(F)F)cc2)OC1)[C@](O)(Cn1cncn1)c1ccc(F)cc1F.O=C(O)C(=O)O`, the MIC in [1] is 0.016 µg/mL; in data set [2], 1 µg/mL; in [3], 0.125 µg/mL; in [4], 0.016 µg/mL; in data set [5], 0.5 µg/mL; in data set [6] it was 0.125 µg/mL. The minimum inhibitory concentration (MIC) in [7] was 0.125 µg/mL; in [8] it was at most 0.008 µg/mL; in data set [9] it was 0.016 µg/mL; in data set [10] it was 0.063 µg/mL; in data set [11] it was 0.5 µg/mL; in [12] it was 0.031 µg/mL. The Survival in data set [13] and in [15] was 21 days in each case. In addition, the Activity result in data set [14] was “Non-toxic”.

As to `C[C@@H](S[C@H]1CO[C@H](/C=C/c2ccc(C(F)(F)F)cc2)OC1)[C@](O)(Cn1cncn1)c1ccc(F)cc1F`, the MIC came out at 0.063 µg/mL (≈ 0.116 µM) in [1]; 1 µg/mL (≈ 1.85 µM) in data set [2]; 0.25 µg/mL (≈ 0.462 µM) in [3]; 0.016 µg/mL (≈ 0.0295 µM) in data set [4]; 1 µg/mL (≈ 1.85 µM) in data set [5]; 0.25 µg/mL (≈ 0.462 µM) in [6]. Also, the minimum inhibitory concentration (MIC) stood at 0.031 µg/mL (≈ 0.0572 µM) in data set [7]; 0.016 µg/mL (≈ 0.0295 µM) in [8]; 0.125 µg/mL (≈ 0.231 µM) in data set [9]; 0.25 µg/mL (≈ 0.462 µM) in [10]; 2 µg/mL (≈ 3.69 µM) in [11]; 0.031 µg/mL (≈ 0.0572 µM) in data set [12].

In the case of `OC(Cn1cncn1)(Cn1cncn1)c1ccc(F)cc1F` [FLUCONAZOLE], the minimum inhibitory concentration (MIC) is 0.5 µg/mL (≈ 1.63 µM) in data set [1]; over 4 µg/mL in data set [2]; over 4 µg/mL in [3]; over 4 µg/mL in [4]; over 4 µg/mL in data set [5]; over 4 µg/mL in data set [6]. Also, the MIC was 2 µg/mL (≈ 6.53 µM) in data set [7]; 0.25 µg/mL (≈ 0.816 µM) in [8]; over 4 µg/mL in data set [9]; over 4 µg/mL in data set [10]; over 4 µg/mL in [11]; 0.5 µg/mL (≈ 1.63 µM) in data set [12]. Moreover, the Activity in data set [16] is reported as 60%.

As for `CCC(C)n1ncn(-c2ccc(N3CCN(c4ccc(OCC5COC(Cn6cncn6)(c6ccc(Cl)cc6Cl)O5)cc4)CC3)cc2)c1=O` (centres undefined) [ITRACONAZOLE], the MIC in [1] was found to be 0.125 µg/mL (≈ 0.177 µM); in data set [2] it was 1 µg/mL (≈ 1.42 µM); in [3], 0.25 µg/mL (≈ 0.354 µM); in data set [4] it was 0.25 µg/mL (≈ 0.354 µM); in data set [5], 0.5 µg/mL (≈ 0.709 µM); in data set [6], 0.25 µg/mL (≈ 0.354 µM). Further, the MIC was found to be 0.5 µg/mL (≈ 0.709 µM) in [7]; 0.031 µg/mL (≈ 0.0439 µM) in data set [8]; 0.25 µg/mL (≈ 0.354 µM) in data set [9]; 0.5 µg/mL (≈ 0.709 µM) in data set [10]; 1 µg/mL (≈ 1.42 µM) in data set [11]; 0.125 µg/mL (≈ 0.177 µM) in [12].
